The test system of test [1] is SCC-25. The test can be described thus: Synergistic antiproliferative activity against human SCC25 cells assessed as fractional inhibition at 5 uM preincubated for 1 hr followed by irradiation with 10 Gy IR and measured after 6 days by MTT assay (reference value: 0.347). Format: functional. An outline of the steps: (§1)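 SCC-25 cells seeded 1000/well in 96-well plates in DMEM/10% FBS and left 24 h. Drug or vehicle added, then after 1 h X-irradiated to 2.5, 5 or 10 Gy on one plate using a shifted lead shield. Plates incubated 6 days, then MTT (0.5 mg/mL, 45 min), DMSO solubilisation, absorbance at 570 nm. Fractional inhibition = 1 − fraction of surviving cells.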
For orientation: Tetrazolium assays rely on reduction of a dye to a coloured formazan, in cell work by metabolically active cells.

The test system of test [2] is SCC-25. The test can be described thus: Synergistic antiproliferative activity against human SCC25 cells assessed as fractional inhibition at 5 uM preincubated for 1 hr followed by irradiation with 5 Gy IR and measured after 6 days by MTT assay (reference value: 0.133). Format: functional. A digest of the protocol: as §1
The subject of test [3] is FaDu. The test can be described thus: Synergistic antiproliferative activity against human FADU cells assessed as reduction in cell viability at 1 uM preincubated for 1 hr followed by irradiation with 2.5 Gy IR and measured after 6 days by MTT assay relative to control. Conditions: light or radiation study. Format: functional. An outline of the steps:
(§2)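 FaDu or SCC-25 cells were grown in DMEM with 10% FBS at 37 °C and 5% CO2. They were seeded at 1000 cells/well in 96-well plates for 24 h, then dosed with compound (fresh DMSO stock diluted in medium) or vehicle. After 1 h, X-rays were given with a sliding 5 mm lead shield, so one plate held 0, 2.5, 5 and 10 Gy columns. After 6 days, MTT (0.5 mg/mL, 45 min) was added, then DMSO, and A570 was read. Values were normalised to the unirradiated vehicle control. Fractional inhibition = 1 − surviving fraction.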

In test [4] the test system is FaDu. The test can be described thus: Synergistic antiproliferative activity against human FADU cells assessed as combination index at 0.05 uM preincubated for 1 hr followed by irradiation with 5 Gy IR and measured after 6 days by MTT assay. Format: functional. An outline of the steps: (§3)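 Combination index was calculated by the Chou–Talalay median-effect method from the 6-day MTT viability data of the single-plate compound/X-ray (2.5, 5, 10 Gy) design. CI < 1 denotes synergy, CI = 1 additivity and CI > 1 antagonism.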

Test [5] concerns FaDu. The test can be described thus: Synergistic induction of apoptosis in human FADU cells assessed as increase in caspase at 0.5 uM followed by irradiation with 5 Gy IR incubated for 48 hrs by luminescence based analysis. Format: functional, cell-based.
The test system of test [6] is SCC-25. The test can be described thus: Induction of cell cycle arrest in human SCC25 cells at 0.5 uM by propidium iodide staining based flow cytometry. Format: functional. A digest of the protocol: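 Cell-cycle distribution was measured by propidium iodide staining and flow cytometry. Readings were taken 6 and 24 h after compound alone, 5 Gy IR alone, or the combination, against control.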

The subject of test [7] is SCC-25. The test can be described thus: Synergistic antiproliferative activity against human SCC25 cells assessed as combination index at 5 uM preincubated for 1 hr followed by irradiation with 2.5 Gy IR and measured after 6 days by MTT assay. Format: functional. An outline of the steps: (§4)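 SCC-25 cells grown in DMEM with 10% FBS at 37 °C, 5% CO2, seeded 1000 cells/well in 96-well plates and left 24 h. Drug in DMSO, diluted in complete medium, added 1 h before X-irradiation. A movable 5 mm lead shield gave 0, 2.5, 5 or 10 Gy on one plate. After 6 days, MTT readout at 570 nm. Combination index by Chou–Talalay from viability data.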

The subject of test [8] is FaDu. The test can be described thus: Induction of apoptosis in human FADU cells assessed as decrease in Bcl2 at 0.5 uM incubated for 48 hrs by immunoblot analysis. Format: functional, cell-based. A digest of the protocol:
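FaDu cells received compound at 0.5 μM, 5 Gy IR, or both. After 48 h, lysates were immunoblotted for NRF2, cyclin B1, CDK1, Bax and Bcl-2. Membranes were then stripped and reprobed for β-actin as the loading control.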

Test [9] has as its system SCC-25. The experiment in a line: Synergistic antiproliferative activity against human SCC25 cells assessed as combination index at 0.005 uM preincubated for 1 hr followed by irradiation with 10 Gy IR and measured after 6 days by MTT assay. Format: functional. A digest of the protocol: as §3
Test [10] concerns SCC-25. The experiment in a line: Synergistic antiproliferative activity against human SCC25 cells assessed as combination index at 0.05 uM preincubated for 1 hr followed by irradiation with 5 Gy IR and measured after 6 days by MTT assay. Format: functional. A digest of the protocol: as §4
Test [11] has as its system SCC-25. The experiment in a line: Synergistic antiproliferative activity against human SCC25 cells assessed as fractional inhibition at 0.05 uM preincubated for 1 hr followed by irradiation with 10 Gy IR and measured after 6 days by MTT assay (reference value: 0.347). Format: functional. A digest of the protocol:
as §1

In test [12] the test system is FaDu. The experiment in a line: Synergistic antiproliferative activity against human FADU cells assessed as reduction in cell viability at 1 uM preincubated for 1 hr followed by irradiation with 5 Gy IR and measured after 6 days by MTT assay relative to control. Format: functional. Particulars: light or radiation study. A digest of the protocol: as §2
The subject of test [13] is FaDu. The test can be described thus: Synergistic induction of apoptosis in human FADU cells at 0.5 uM followed irradiation with 5Gy IR by annexin V FITC and propidium iodide staining based flow cytometry. Format: functional, cell-based. Conditions: TDE = time-dependent effect. An outline of the steps:
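FaDu or SCC-25 cells, untreated, given 5 Gy IR, drug, or both. Apoptotic cells measured by annexin V flow cytometry 48 h after treatment. Percentage compared with control by t test.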
For orientation: Flow cytometry measures light scatter and fluorescence of single cells or particles in a stream.

For test [14], the system named is SCC-25. The test can be described thus: Synergistic antiproliferative activity against human SCC25 cells assessed as combination index at 0.05 uM preincubated for 1 hr followed by irradiation with 2.5 Gy IR and measured after 6 days by MTT assay. Format: functional. A digest of the protocol: as §4
The subject of test [15] is SCC-25. The experiment in a line: Synergistic antiproliferative activity against human SCC25 cells assessed as fractional inhibition at 0.5 uM preincubated for 1 hr followed by irradiation with 10 Gy IR and measured after 6 days by MTT assay (reference value: 0.347). Format: functional. An outline of the steps:
as §1

Test [16] relates to SCC-25. The experiment in a line: Synergistic induction of cell cycle arrest in human SCC25 cells assessed as decrease in accumulation at S phase at 0.5 uM followed irradiation with 5Gy IR incubated for 24 hrs by propidium iodide staining based flow cytometry. Format: functional. A digest of the protocol:
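FaDu or SCC-25 cells, untreated, given 5 Gy IR, drug, or drug plus 5 Gy. Cell-cycle distribution by propidium iodide staining and flow cytometry at 6 h and 24 h after treatment. G0/G1, S and G2/M fractions compared with control by t test.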

Calls of active or inactive are those of the source. The rule behind the calls is not given here.

Here are results for one compound from ChEMBL document CHEMBL4364341, “Radiosensitization of Head and Neck Squamous Cell Carcinoma (HNSCC) by a Podophyllotoxin” (ACS Med Chem Lett, 2019).

The term inhibition denotes the drop in the measured response relative to a control, in per cent. With `COc1ccc2c(c1)N(CCO)C1=C(C(=O)OC1)C2c1ccccc1` (stereo unspecified), the “fractional inhibitory concentration index (FICI)” value with SCC-25 [1] amounted to 0.71; in the test on SCC-25 [2], 0.728; in the test on SCC-25 [11], 0.379; in the test with SCC-25 [15], 0.713. In addition, the figures for the inhibition at 1 µM in the test with FaDu [3] and in the test with FaDu [12] were 30% and 48%, respectively. For the same compound, the CI in the test with FaDu [4] is 1.18; with SCC-25 [7], 1.244; in the test on SCC-25 [9] it was 1.021; in the test on SCC-25 [10], 1.753; with SCC-25 [14], 0.835. Also, the outcome in the test on FaDu [5], with FaDu [8] and in the test with SCC-25 [16] was Active. Moreover, the outcome with SCC-25 [6] was inactive. Moreover, in the test on FaDu [13], the Activity entry was “Tde”.
